Published values from different studies.
Lines come from different studies, so protocols differ. pIC50: −log10 of the molar value.
Effect on: cell growth or viability

NCCOc1cc(C(=O)Nc2cc(OCCN3CCCC3)c3ccccc3n2)nc(C(=O)Nc2cc(OCCN3CCCC3)c3ccccc3n2)c1  pIC50 (HT-1080; ATP luminescence; 72 h): 6.70
COc1cc(OC)c(/C=C/S(=O)(=O)Nc2ccc(OC)c(N)c2)c(OC)c1  pIC50 (NCI-H187; trypan blue; 96 h): 8.40
COc1cc(C(=O)Nc2cc(OC)c3ccccc3n2)nc(C(=O)Nc2cc(OC)c3ccccc3n2)c1  pIC50 (HT-1080; ATP luminescence; 72 h): < 4.40
COc1cccc2c1C(=O)c1c(O)c3c(c(O)c1C2=O)C[C@@](O)(C(=O)CO)C[C@@H]3O[C@H]1C[C@H](N)[C@H](O)[C@H](C)O1  pIC50 (A 172; WST-1; 72 h): 7.40
CC(C)/N=C1\c2cc(C(N)=O)nc3c(N)c(Cl)c(N)c(c23)N1C  pIC50 (HCC4017): 6.32
NCCCOc1cc(NC(=O)c2cc(OCc3c[nH]nn3)cc(C(=O)Nc3cc(OCCCN)c4ccccc4n3)n2)nc2ccccc12  pIC50 (HT-1080; ATP luminescence; 72 h): 4.45
CCCON(Cc1ccc(C(=O)NO)cc1)C(=O)Nc1ccc(N(C)C)cc1  pIC50 (SUP-B15; ATP luminescence; 72 h): 5.18
CC(C)C[C@H](NC(=O)[C@H](Cc1ccccc1)NC(=O)c1cnccn1)B(O)O  pIC50 (SK-N-MC; ATP luminescence): 8.11
NCCCOc1cc(NC(=O)c2cc(Cl)cc(C(=O)Nc3cc(OCCCN)c4ccccc4n3)n2)nc2ccccc12  pIC50 (HT-1080; ATP luminescence; 72 h): 6.22
CCCCCCCCCCCC(=O)Oc1c(C)c(O)c(C(=O)/C=C/c2ccccc2)c(OC)c1C  pIC50 (SH-SY5Y; SRB; 72 h): < 4.30
O=C(Nc1cc(OCCN2CCCC2)c2ccccc2n1)c1cc(OCc2ccc(F)cc2)cc(C(=O)Nc2cc(OCCN3CCCC3)c3ccccc3n2)n1  pIC50 (HT-1080; ATP luminescence; 72 h): 5.07
Cc1ccc2nc(Cl)c(C=C3C(=O)Nc4ccccc43)cc2c1  pIC50 (CHO; MTT; 72 h): 4.10
COc1c(C)c(OC)c2c(c1C)OC(c1ccccc1)CC2=O (centres unmarked)  pIC50 (SH-SY5Y; SRB; 72 h): < 4.30
C=C(C)C(=O)Nc1ccc(-c2c(-c3ccc(Oc4nccc(C)n4)c(F)c3)c3c(N)ncnc3n2C)cc1  pIC50 (SNU-16; ATP luminescence; 96 h): 8.49
C#CCOc1cc(C(=O)Nc2cc(OCCN)c3ccccc3n2)nc(C(=O)Nc2cc(OCCN)c3ccccc3n2)c1  pIC50 (HT-1080; ATP luminescence; 72 h): 5.33
CCN(CC)CCNC(=O)c1c(C)[nH]c(/C=C2\C(=O)Nc3ccc(F)cc32)c1C  pIC50 (IEC-6; 72 h): 5.51
NCCCOc1cc(NC(=O)c2cccc(C(=O)Nc3cc(OCCCN)c4ccccc4n3)n2)nc2ccccc12  pIC50 (HT-1080; ATP luminescence; 72 h): 5.96
O=C1Nc2ccccc2C1=Cc1cc2ccccc2nc1Cl  pIC50 (CHO; MTT; 72 h): < 4.00
O=[N+]([O-])c1ccc(NC(=S)NN=Cc2ccccn2)cc1  pIC50 (BHK; SRB; 48 h): 4.26
CCN1C(=O)N(c2c(F)c(OC)cc(OC)c2F)Cc2cnc3[nH]c(CN4CCOCC4)cc3c21  pIC50 (SNU-16; ATP luminescence; 96 h): 8.47
Cc1cc(C)cc(COc2cc3c(cc2OCc2cc(C)cc(C)c2)[C@H]2C[C@](O)(Cc4cn(Cc5ccncc5)nn4)C[C@H](C)N2CC3)c1  pIC50 (GES1; MTT; 48 h): 5.59
CC(=O)O[C@H]1C(=O)[C@@]2(C)[C@H]([C@H](OC(=O)c3ccccc3)[C@]3(O)C[C@H](OC(=O)[C@H](O)[C@@H](NC(=O)c4ccccc4)c4ccccc4)C(C)=C1C3(C)C)[C@]1(OC(C)=O)CO[C@@H]1C[C@@H]2O  pIC50 (HCC1937; ATP luminescence; 72 h): < 5.60
CN1C(=O)c2cc(C(N)=O)nc3c(N)c(Cl)c(N)c1c23  pIC50 (HCC4017): 4.80
CCN1CCN(c2ccc(Nc3cc(N(C)C(=O)Nc4c(Cl)c(OC)cc(OC)c4Cl)ncn3)cc2)CC1  pIC50 (NCI-H716; ATP luminescence; 96 h): 8.24
NCCOc1cc(NC(=O)c2cc(OCc3ccc(F)cc3)cc(C(=O)Nc3cc(OCCN)c4ccccc4n3)n2)nc2ccccc12  pIC50 (HT-1080; ATP luminescence; 72 h): 5.80
O=C(Nc1cccc(CO)c1)c1c[nH]c2ccc(Cl)cc12  pIC50 (T24; MTT): 4.80
CCN(CC)CCCC(C)Nc1cnc(C(=O)Nc2cc(F)cc3cccnc23)cn1 (centres unmarked)  pIC50 (Pan02; MTT): 5.37
CC[C@H]1CN2CCc3cc(OC)c(OC)cc3[C@@H]2C[C@@H]1C[C@H]1NCCc2cc(OC)c(OC)cc21  pIC50 (CHO; MTT): 6.60
Cc1cc(C)cc(COc2cc3c(cc2OCc2cc(C)cc(C)c2)[C@H]2C[C@](O)(Cc4cn(Cc5ccc(S(C)(=O)=O)cc5)nn4)C[C@H](C)N2CC3)c1  pIC50 (GES1; MTT; 48 h): 5.69
O=C(Nc1ccccc1CO)c1c[nH]c2ccc(Cl)cc12  pIC50 (T24; MTT): 4.74
Cn1ccnc1CNCCNc1ccnc2cc(Cl)ccc12  pIC50 (CHO; MTT): 3.62
COc1cc(Nc2nccc(-c3cnn4nc(OC)ccc34)n2)cc(C(F)(F)F)c1  pIC50 (SK-N-MC; ATP luminescence): 6.89
